What is called EC50 is the concentration giving half of the maximal effect.

The subject of one series is Leishmania infantum. In words: Antileishmanial activity against Leishmania infantum MHOM/MA(BE)/67 infected in mouse primary peritoneal macrophages treated 2 hrs post-infection and incubated for 5 days by Giemsa staining based microscopic analysis. The class given is functional, organism-based. Particulars: MHOM/MA(BE)/67, Peritoneal macrophage. A digest of the protocol:
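Peritoneal macrophages from mice, harvested 2 days after 2% potato starch stimulation, infected after 48 h with L. infantum in supplemented RPMI-1640 with 5% FCS. Compounds were added 2 h post-infection as a 10-point 4-fold dilution series, final DMSO <1%, and incubated 5 days at 37 °C, 5% CO₂. Amastigotes per macrophage were counted after 10% Giemsa staining, and IC₅₀ was taken from % reduction versus untreated-infected controls.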

Series [1] concerns Trypanosoma brucei rhodesiense. In words: Antitrypanosomal activity against Trypanosoma brucei rhodesiense assessed as parasite growth inhibition. The class given is functional, organism-based.
For a further series, the system named is MRC5. Briefly: Cytotoxicity against human MRC5 cells assessed as reduction in cell viability after 3 days by resazurin dye based fluorimetric analysis. Particulars: MRC5, 72 h. In outline: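 MRC-5_SV2 cells, 1.5×10⁵ cells/mL in MEM with Earl's salts, L-glutamine, NaHCO₃ and 5% inactivated FCS, were exposed 3 days at 37 °C, 5% CO₂ to a 10-point 4-fold dilution series, final DMSO <1%. Resazurin was added for 4 h, fluorescence read at ex 550/em 590 nm, and IC₅₀ derived versus untreated and medium controls.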
(In general: Resazurin is reduced to fluorescent resorufin, in cell work by metabolically active cells.)

Series [2] can be described thus: Selectivity index, ratio of EC50 for cytotoxicity against human MRC5 cells to EC50 for antitrypanosomal activity against Trypanosoma cruzi Tulahuen CL2 infected in human MRC5 cells. Format: toxicity, cell-based. Particulars: read-out: Ratio EC50. A digest of the protocol:
(§1)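 Selectivity index is the MRC-5 EC₅₀ divided by the parasite EC₅₀.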

In another series the test system is Trypanosoma cruzi. In words: Antitrypanosomal activity against Trypanosoma cruzi Tulahuen CL2 infected in human MRC5 cells assessed as inhibition of parasite growth incubated for 7 days by chlorophenol red-fl-D-galactopyranoside based spectrophotometric analysis. Particulars: Tulahuen CL2, MRC5, 168 h. The class given is functional, organism-based. A digest of the protocol:
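T. cruzi Tulahuen CL2 β-galactosidase strain was maintained on MRC-5_SV2 cells. Wells held 4×10³ cells plus 4×10⁴ parasites with a 10-point 4-fold compound series, final DMSO <1%. After 7 days at 37 °C, 5% CO₂, substrate was added and absorbance read at 540 nm after 4 h at 37 °C. IC₅₀ was taken from % reduction versus infected and uninfected controls.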

The nature of series [3]: Selectivity index, ratio of EC50 for cytotoxicity against mouse primary macrophage to EC50 for antileishmanial activity against Leishmania infantum MHOM/MA(BE)/67 infected in mouse primary peritoneal macrophages. The class given is toxicity. Particulars: read-out: Ratio EC50.
Another series concerns Macrophage. Briefly: Cytotoxicity against mouse primary macrophage cells assessed as reduction in cell viability. The class given is cell-based. In outline:
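Macrophage toxicity was scored microscopically within the L. infantum assays, using cell detachment, lysis and granulation. At least 500 cells over adjacent fields were scored semi-quantitatively, and CC₅₀ was taken from % reduction in normal cells versus untreated controls.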

Series [4] relates to Trypanosoma brucei brucei. Briefly: Antitrypanosomal activity against Trypanosoma brucei brucei assessed as parasite growth inhibition. The class given is functional, organism-based.
The nature of series [5]: Selectivity index, ratio of EC50 for human MRC5 cells to EC50 for antitrypanosomal activity against Trypanosoma brucei rhodesiense. The class given is toxicity. Particulars: read-out: Ratio EC50. In outline:
as §1

Series [6] in a line: Selectivity index, ratio of EC50 for human MRC5 cells to EC50 for antitrypanosomal activity against Trypanosoma brucei brucei. Format: toxicity. Conditions: read-out: Ratio EC50. A digest of the protocol:
as §1

For the molecule `Nc1nc2c(ncn2[C@@H]2O[C@H](CO)[C@@H](F)[C@H]2O)c(=O)[nH]1`, the concentration for a half-maximal effect (EC50) in the series on Leishmania infantum was 46.9 µM; in series [1] it was greater than 64 µM; in the series on MRC5, 42 µM; in the series on Trypanosoma cruzi, 34.6 µM; with Macrophage it was greater than 64 µM; in series [4], 42 µM. The selectivity ratio is 1 in series [2] and greater than 1 in [3].
Regarding `OC[C@H]1O[C@@H](n2cc(Br)c3c(O)ncnc32)[C@H](O)[C@H]1F`, the half-maximal effective concentration (EC50) is greater than 64 µM with Leishmania infantum; 1.57 µM in series [1]; greater than 64 µM in the series with MRC5; greater than 64 µM with Trypanosoma cruzi; greater than 64 µM in the series with Macrophage; 16 µM in series [4]. Also, the selectivity ratio in series [5] was greater than 41; in series [6], greater than 4.
Regarding `O=c1[nH]cnc2c1c(F)cn2[C@@H]1O[C@H](CO)[C@@H](F)[C@H]1O`, the EC50 (with Leishmania infantum; in series [1]; with MRC5; in the series on Trypanosoma cruzi; in the series on Macrophage; in series [4]) was greater than 64 µM each time.
Turning to `COc1ncnc2c1c(Br)cn2[C@@H]1O[C@H](CO)[C@@H](F)[C@H]1O`, the EC50 in the series on Leishmania infantum is greater than 64 µM; in series [1] it was 51.6 µM; with MRC5 it was greater than 64 µM; in the series on Trypanosoma cruzi it was greater than 64 µM; in the series with Macrophage it was greater than 64 µM; in [4], 8.64 µM. Also, the selectivity ratio in [5] came out at 1; in [6], 7.
With `COc1nc(N)nc2c1ccn2[C@@H]1O[C@H](CO)[C@@H](F)[C@H]1O`, the half-maximal effective concentration (EC50) (in the series on Leishmania infantum; in [1]; in the series on MRC5; with Trypanosoma cruzi; in the series on Macrophage; in series [4]) was greater than 64 µM throughout.
In the case of `Nc1ncnc2c1ccn2[C@@H]1O[C@H](CO)[C@H](F)[C@H]1O`, the half-maximal effective concentration (EC50) in the series with Leishmania infantum is greater than 64 µM; in [1], 0.0063 µM; in the series with MRC5 it was greater than 64 µM; with Trypanosoma cruzi it was greater than 64 µM; in the series on Macrophage, greater than 64 µM; in series [4], 0.04 µM. In addition, the selectivity ratio in series [5] was greater than 10100; in [6], greater than 1590.
Take `CCc1cn([C@@H]2O[C@H](CO)[C@@H](F)[C@H]2O)c2ncnc(N)c12`: the EC50 in the series with Leishmania infantum is greater than 64 µM; in [1] it was 21.3 µM; with MRC5, 40.3 µM; with Trypanosoma cruzi it was greater than 64 µM; in the series with Macrophage, greater than 64 µM; in series [4], 20.5 µM. Further, the selectivity ratio in series [2] is less than 1; in [5] it was 2; in series [6], 2.
Take `Nc1ncnc2c1c(Br)cn2[C@@H]1O[C@H](CO)[C@@H](F)[C@H]1O`: the EC50 with Leishmania infantum was determined as 0.37 µM; in series [1] it was 0.028 µM; in the series with MRC5, 32 µM; with Trypanosoma cruzi, 0.041 µM; with Macrophage, 1.02 µM; in series [4], 0.031 µM. For the same molecule, the results for the selectivity ratio in [2], in [3] and in series [5] were 779, 3 and 1150, respectively.
On to `N#Cc1cn([C@@H]2O[C@H](CO)[C@@H](F)[C@H]2O)c2ncnc(N)c12`, for which the 50% effective concentration (EC50) was 2.03 µM in the series with Leishmania infantum; 0.38 µM in series [1]; 1.32 µM with MRC5; 9.66 µM with Trypanosoma cruzi; 2 µM with Macrophage; 10.5 µM in [4]. Moreover, the selectivity ratio in series [2] was less than 1; in series [3], less than 1; in series [5], 3.
With `Nc1ncnc2c1c(C(F)(F)F)cn2[C@@H]1O[C@H](CO)[C@@H](F)[C@H]1O`, the EC50 was 27.3 µM with Leishmania infantum; 2.06 µM in [1]; 7.01 µM in the series with MRC5; 3.17 µM in the series with Trypanosoma cruzi; 32 µM with Macrophage; 2.02 µM in series [4]. In addition, the selectivity ratio in series [3] came to 1; in series [5], 3; in [6] it was 3.
As to `COc1ncnc2c1ncn2[C@@H]1O[C@H](CO)[C@@H](F)[C@H]1O`, the EC50 with Leishmania infantum was greater than 64 µM; in [1] it was 35.2 µM; in the series on MRC5 it was greater than 64 µM; with Trypanosoma cruzi, 30.1 µM; in the series with Macrophage, greater than 64 µM; in [4] it was 33.5 µM. The selectivity ratio was greater than 2 in [2], 2 in series [5] and 2 in series [6].
`COc1nc(N)nc2c1c(Br)cn2[C@@H]1O[C@H](CO)[C@@H](F)[C@H]1O`: the 50% effective concentration (EC50) (in the series on Leishmania infantum; in series [1]; in the series on MRC5; in the series with Trypanosoma cruzi; with Macrophage; in [4]) was greater than 64 µM throughout.
For `O=c1[nH]cnc2c1c(Cl)cn2[C@@H]1O[C@H](CO)[C@@H](F)[C@H]1O`, the concentration giving a half-maximal response (EC50) (in the series with Leishmania infantum; in series [1]; in the series with MRC5; in the series on Trypanosoma cruzi; in the series with Macrophage; in [4]) was greater than 64 µM each time.
`O=c1[nH]cnc2c1c(I)cn2[C@@H]1O[C@H](CO)[C@@H](F)[C@H]1O`: the EC50 (in the series on Leishmania infantum; in series [1]; in the series with MRC5; in the series with Trypanosoma cruzi; in the series on Macrophage; in series [4]) was greater than 64 µM in each case.
As for `O=c1[nH]cnc2c1ncn2[C@@H]1O[C@H](CO)[C@@H](F)[C@H]1O`, the EC50 with Leishmania infantum was greater than 64 µM; in series [1], greater than 64 µM; with MRC5, greater than 64 µM; in the series with Trypanosoma cruzi, 4.28 µM; in the series with Macrophage, greater than 64 µM; in [4], greater than 64 µM. For the same molecule, the selectivity ratio in series [2] is greater than 15.
As to `Nc1ncnc2c1c(F)cn2[C@@H]1O[C@H](CO)[C@@H](F)[C@H]1O`, the half-maximal effective concentration (EC50) in the series with Leishmania infantum worked out at 1.75 µM; in series [1] it was 0.16 µM; in the series with MRC5, 5.49 µM; with Trypanosoma cruzi, 0.25 µM; in the series with Macrophage, 2 µM; in series [4] it was 0.47 µM. Also, the selectivity ratio was found to be 22 in series [2], 27 in series [5] and 9 in series [6].
Regarding `Nc1nc(N)c2ncn([C@@H]3O[C@H](CO)[C@@H](F)[C@H]3O)c2n1`, the EC50 (in the series with Leishmania infantum; in series [1]; with MRC5; in the series with Trypanosoma cruzi; in the series on Macrophage; in [4]) was greater than 64 µM in each case.
For the molecule `O=c1[nH]cnc2c1c(Br)cn2[C@@H]1O[C@H](CO)[C@@H](F)[C@H]1O`, the EC50 (in the series on Leishmania infantum; in series [1]; in the series with MRC5; in the series on Trypanosoma cruzi; in the series with Macrophage; in [4]) was greater than 64 µM each time.
For the molecule `Nc1nc2c(ccn2[C@@H]2O[C@H](CO)[C@@H](F)[C@H]2O)c(=O)[nH]1`, the EC50 (in the series with Leishmania infantum; in series [1]; in the series on MRC5; with Trypanosoma cruzi; with Macrophage; in series [4]) was greater than 64 µM throughout.
As to `O=c1[nH]cnc2c1ccn2[C@@H]1O[C@H](CO)[C@@H](F)[C@H]1O`, the EC50 (in the series with Leishmania infantum; in series [1]; in the series with MRC5; in the series on Trypanosoma cruzi; in the series with Macrophage; in series [4]) was greater than 64 µM in each case.
For `O=c1[nH]cnc2c1c(-c1ccccc1)cn2[C@@H]1O[C@H](CO)[C@@H](F)[C@H]1O`, the EC50 (in the series with Leishmania infantum; in [1]; in the series with MRC5; with Trypanosoma cruzi; with Macrophage; in series [4]) was greater than 64 µM in each case.
Turning to `O=C(Cn1ccnc1[N+](=O)[O-])NCc1ccccc1` [BENZNIDAZOLE], in the series with Trypanosoma cruzi, the EC50 came to 2.02 µM.
On to `CCCCCCCCCCCCCCCCOP(=O)([O-])OCC[N+](C)(C)C` [MILTEFOSINE], for which the response in the series with Leishmania infantum was half-maximal at 7.47 µM (EC50).
Consider `Cc1ccc(C(=O)Nc2ccc(S(=O)(=O)O)c3cc(S(=O)(=O)O)cc(S(=O)(=O)O)c23)cc1NC(=O)c1cccc(NC(=O)Nc2cccc(C(=O)Nc3cc(C(=O)Nc4ccc(S(=O)(=O)O)c5cc(S(=O)(=O)O)cc(S(=O)(=O)O)c45)ccc3C)c2)c1` [SURAMIN], for which the EC50 in series [4] was 0.03 µM.
